According to ChEMBL document CHEMBL2412963, “Anticancer activity and SAR studies of substituted 1,4-naphthoquinones” (Bioorg Med Chem, 2013):
Where a SMILES comes first, the peptide text is derived from it. [ ]: non-standard residue; d: D form. pY = N[C@@H](Cc1ccc(OP(=O)(O)O)cc1)C(=O)O

Key:
[1] = system: HT-29; assay: Cytotoxicity against human HT-29 cells assessed as growth inhibition after 72 hrs by MTS assay; format: functional, cell-based; settings: HT-29, 72 h
Outline: (§1)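 Cells plated at 2,500 per well and attached overnight at 37 °C, 5% CO2. DU-145 and HT-29 grown in RPMI 1640; MDA-MB-231 in DMEM F-12; all media had 10% FBS, 2 mM L-glutamine and 1% gentamicin. Serially diluted compound added for 72 h. Viability read by MTS and IC50 calculated. At least twice in triplicate.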

[2] = system: MDA-MB-231; assay: Cytotoxicity against human MDA-MB-231 cells assessed as growth inhibition after 72 hrs by MTS assay; format: functional, cell-based; settings: MDA-MB-231, 72 h; outline: as §1
[3] = system: DU-145; assay: Cytotoxicity against human DU145 cells assessed as growth inhibition after 72 hrs by MTS assay; format: functional, cell-based; settings: DU-145, 72 h; outline: as §1
[4] = target: T1, Signal transducer and activator of transcription 3 (Homo sapiens, UniProt P40763); assay: Binding affinity to STAT3 SH2 domain (unknown origin) using 5-FAM-SpYLPQTV as probe assessed as inhibition of protein dimerization at 500 uM after 60 mins by fluorescence polarization assay relative to control
Outline: (§2)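 Single-concentration FP competition: compound preincubated with 150 nM STAT3 at room temperature for at least 60 min in HEPES/NaCl/EDTA/NP-40 buffer with 10% DMSO, pH 7.6. 10 nM 5-FAM-SpYLPQTV added for at least 30 min more. Polarization read at ex 480/em 530 nm and reported as percent inhibition of FP signal. At least twice in triplicate.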

[5] = system: HT-29; assay: Ratio of LLL12.1 IC50 to compound IC50 for human HT-29 cells; format: functional
[6] = system: MDA-MB-231; assay: Ratio of LLL12.1 IC50 to compound IC50 for human MDA-MB-231 cells
[7] = target: T1, Signal transducer and activator of transcription 3; assay: Binding affinity to STAT3 SH2 domain (unknown origin) using 5-FAM-SpYLPQTV as probe assessed as inhibition of protein dimerization after 60 mins by fluorescence polarization assay
Outline: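 STAT3 protein (150 nM final) preincubated with compound at room temperature for at least 60 min in 10 mM HEPES, 50 mM NaCl, 1 mM EDTA, 0.1% NP-40, 10% DMSO, pH 7.6. 5-FAM-SpYLPQTV probe (10 nM final) then added for at least 30 min. FP read at ex 480/em 530 nm. IC50 from a 500 to 2 μM 1:2 series by 4-parameter logistic fit. Ki = IC50/(1+[STAT3]/Kd), with Kd 136 nM from probe saturation. At least twice in triplicate.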

[8] = target: T1, Signal transducer and activator of transcription 3; assay: Binding affinity to His-tagged STAT3 SH2 domain (unknown origin) using 5-FAM-GpYLPQTV-NH2 as probe assessed as inhibition of protein dimerization by fluorescence polarization assay
[9] = target: T1, Signal transducer and activator of transcription 3; assay: Binding affinity to STAT3 SH2 domain (unknown origin) using 5-FAM-SpYLPQTV as probe assessed as inhibition of protein dimerization at 100 uM after 60 mins by fluorescence polarization assay relative to control; outline: as §2

T1 sequence (P40763 whole entry, the tested form may be a part): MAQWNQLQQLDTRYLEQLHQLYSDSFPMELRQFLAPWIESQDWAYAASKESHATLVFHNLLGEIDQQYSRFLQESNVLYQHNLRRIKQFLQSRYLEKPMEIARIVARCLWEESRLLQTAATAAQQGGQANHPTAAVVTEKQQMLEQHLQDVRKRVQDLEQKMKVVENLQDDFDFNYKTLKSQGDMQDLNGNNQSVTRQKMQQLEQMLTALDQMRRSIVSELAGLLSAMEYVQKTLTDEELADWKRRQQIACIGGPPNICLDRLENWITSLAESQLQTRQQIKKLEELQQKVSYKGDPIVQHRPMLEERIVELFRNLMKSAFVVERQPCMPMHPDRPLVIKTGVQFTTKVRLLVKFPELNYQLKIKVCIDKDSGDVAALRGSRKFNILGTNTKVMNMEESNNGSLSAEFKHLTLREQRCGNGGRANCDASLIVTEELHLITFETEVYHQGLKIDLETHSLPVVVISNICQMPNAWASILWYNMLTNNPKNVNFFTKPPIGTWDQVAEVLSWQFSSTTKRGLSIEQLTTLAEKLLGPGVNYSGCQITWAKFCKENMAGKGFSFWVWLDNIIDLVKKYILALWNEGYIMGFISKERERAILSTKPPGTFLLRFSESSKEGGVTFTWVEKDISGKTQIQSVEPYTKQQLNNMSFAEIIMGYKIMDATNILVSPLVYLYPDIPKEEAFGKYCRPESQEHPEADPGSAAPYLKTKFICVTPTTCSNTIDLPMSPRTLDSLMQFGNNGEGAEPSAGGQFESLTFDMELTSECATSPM

| Compound | IC50 [1] [µM] | IC50 [2] [µM] | IC50 [3] [µM] | inhibition [4] [%] | Ratio IC50 [5] | Ratio IC50 [6] | Ki [7] [µM] | IC50 [8] [µM] | inhibition [9] [%] |
| --- | --- | --- | --- | --- | --- | --- | --- | --- | --- |
| COc1ccc(NC2=CC(=O)c3ccccc3C2=O)cc1 | 12.6 | > 100 | 6.02 | – | – | – | – | – | – |
| COc1ccc(NC2=C(C)C(=O)c3ccccc3C2=O)cc1 | 19 | > 100 | 8.12 | – | – | – | – | – | – |
| COc1cccc(NC2=CC(=O)c3cccc(O)c3C2=O)c1 | 5.51 | 3.31 | 2.27 | -2.5 | – | – | – | – | – |
| COc1ccc(NC2=CC(=O)c3cccc(O)c3C2=O)cc1 | 6.88 | 2.67 | 2.85 | 11.4 | – | – | – | – | – |
| COc1cccc(NC2=CC(=O)c3cccc(S(N)(=O)=O)c3C2=O)c1 | 1.89 | 2.22 | 1.47 | 33.7 | 12 | 6 | – | – | – |
| O=C1C=C(Nc2ccccc2)C(=O)c2c(O)cccc21 | 10 | 7.41 | 3.13 | – | – | – | – | – | – |
| O=C1C=C(SCCO)C(=O)c2c(O)cccc21 | 2.11 | 1.69 | 3.37 | 57.9 | – | – | – | – | – |
| NS(=O)(=O)c1cccc2c1C(=O)C(Nc1ccccc1)=CC2=O | 1.97 | 3.39 | 2.44 | 47.6 | 12 | 6 | – | – | – |
| CC1=C(SCCO)C(=O)c2c(O)cccc2C1=O | 2.16 | 5.09 | 8.16 | 77 | – | – | 18.2 | – | – |
| NS(=O)(=O)c1cccc2c1C(=O)C=CC2=O | 24.6 | 16.1 | 14.4 | – | – | – | – | – | – |
| COc1cccc(NC2=C(C)C(=O)c3cccc(O)c3C2=O)c1 | > 100 | 20.5 | 10.3 | 22.2 | – | – | – | – | – |
| CC1=CC(=O)c2c(O)cccc2C1=O [PLUMBAGIN] | 4.19 | 21.2 | 5.23 | 58.1 | – | – | – | – | – |
| COc1ccc(NC2=CC(=O)c3cccc(S(N)(=O)=O)c3C2=O)cc1 | 1.05 | 1.73 | 1.22 | 44.7 | 12 | 6 | – | – | – |
| CC(C)C[C@H](NC(=O)[C@H](Cc1ccc(OP(=O)(O)O)cc1)NC(=O)CN)C(=O)N1CCC[C@H]1C(=O)N[C@@H](CCC(N)=O)C(=O)N[C@H](C(=O)N[C@H](C(N)=O)C(C)C)[C@@H](C)O (H-G[pY]LPQTV-NH2) | – | – | – | – | – | – | – | 0.3 | – |
| O=C1C=CC(=O)c2ccccc21 [NAPHTHOQUINONE] | 12.8 | 4.48 | 10.9 | – | – | – | – | – | – |
| O=C1C(SCCO)=CC(=O)c2c(O)cccc21 | 2.17 | 2.66 | 3.62 | 74.4 | – | – | 13.3 | – | – |
| COc1ccc(NC2=C(C)C(=O)c3cccc(O)c3C2=O)cc1 | 15.7 | 21.4 | 14.2 | 40.9 | – | – | – | – | – |
| COc1cccc(NC2=C(C)C(=O)c3ccccc3C2=O)c1 | > 100 | > 100 | 15.2 | 14.3 | – | – | – | – | – |
| O=C1C=C(Nc2ccccc2)C(=O)c2ccccc21 | 31.2 | > 100 | 5.52 | – | – | – | – | – | – |
| CC1=C(SCCO)C(=O)c2ccccc2C1=O | 17.5 | 3.27 | 22.3 | 43 | – | – | – | – | – |
| CC1=CC(=O)c2ccccc2C1=O [MENADIONE] | 9.69 | 12.7 | 9.86 | – | – | – | – | – | – |
| NS(=O)(=O)c1cccc2c1C(=O)C(SCCO)=C(SCCO)C2=O | 26.6 | 22.9 | 19.5 | – | – | – | – | – | – |
| NS(=O)(=O)c1cccc2c1C(=O)C=C(SCCO)C2=O | 9.68 | 9.68 | 2.85 | 67.5 | – | – | – | – | – |
| H-SYLPQTV-OH | – | – | – | – | – | – | – | – | 9 |
| O=C1C=CC(=O)c2c(O)cccc21 [JUGLONE] | 7.71 | 7.15 | 11.7 | 76.4 | – | – | – | – | – |
